Compound activity deposited in PubChem by Broad Institute.
CAL PDZ FP-1: CAL PDZ peptide-binding inhibitors, primary screen, biochemical, fluorescence polarization, Cer-tagged CAL PDZ, HTS; purified CAL PDZ, TMR-peptide fluorescence polarization, 1 h; inhibition, % at 20 µM; actives 0.02% (n = 330,000); AID 504414, 2011;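 active = highest replicate inhibition of at least 40%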
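material = purified tagged CAL PDZ domain construct (CerCALP) | buffer or medium = sodium phosphate/NaCl buffer pH 7.4 with TCEP, IgG, Thesit | reagent = TMR-labelled reporter peptide T*-PRC34 bound in PDZ groove | incubation = 1 h room-temperature incubation prior to read | measured by = fluorescence polarization (mP) | evaluation = percent inhibition from loss of millipolarization | control set = unlabelled peptide and DMSO controls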
ERAP1 HTS inh: human ERAP1 aminopeptidase inhibitors, primary screen, biochemical, single point, plate reader | Endoplasmic reticulum aminopeptidase 1 (Homo sapiens), Q9NZ08 | recombinant ERAP1, Leu-AMC fluorescence, 60 min | inhibition, % at 10.7 µM | actives 0.15% (n = 340,000) | AID 652197, 2013;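 active = mean replicate inhibition of at least 30%, or all replicates individually reaching that 30% level; inactive = mean below 30% and not every replicate reaching it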
S100A4 MyoIIA: inhibitors of S100A4-myosin IIA peptide binding, primary screen, biochemical, fluorescence polarization, TAMRA-MyoIIA peptide | Protein S100-A4 (Homo sapiens), P26447 | inhibition, % at 10.7 µM | actives 0.14% (n = 360,000) | AID 652163, 2013;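 active = mean inhibition of at least 70% across replicates, with every replicate also reaching that level; inconclusive = mean inhibition reaches 70% but some replicates fall short; inactive = mean inhibition below 70%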
Target sequence (P26447 whole entry, looked up): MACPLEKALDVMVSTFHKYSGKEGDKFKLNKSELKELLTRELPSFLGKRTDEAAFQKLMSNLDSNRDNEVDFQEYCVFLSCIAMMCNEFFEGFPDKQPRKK
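Material: human S100A4 monomer with TAMRA-labelled myosin IIA peptide; buffer or medium: HEPES pH 7.2 with CaCl2, KCl, NaCl, DTT, Triton; compound dosing: one concentration per compound; schedule: 5 min incubation before reading; benchmarks: neutral control DMSO, positive control TFP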
CAL PDZ FP-2: untagged CAL PDZ binding inhibitors, primary screen, biochemical, fluorescence polarization, HTS; purified CAL PDZ, TMR-peptide fluorescence polarization, 1 h; inhibition, % at 24.9 µM; actives 0.92% (n = 300,000); AID 602252, 2012;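 active = mean inhibition of at least 30% with at least half of replicates also reaching 30%; inconclusive = no clear call, values can overlap the other calls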
SIRT5 block: SIRT5 desuccinylase inhibitors, primary screen, biochemical, fluorescence imaging, single point, set 5. NAD-dependent protein deacylase sirtuin-5, mitochondrial (Homo sapiens), Q9NXA8. Purified SirT5, succinyl-peptide AMC, trypsin-coupled fluorescence. inhibition, % at 15 µM. actives 1.1% (n = 330,000). AID 652115, 2013; in the data active = inhibition above about 15%; inconclusive = no clear call, values can overlap the other calls
Target sequence (Q9NXA8 whole entry, looked up): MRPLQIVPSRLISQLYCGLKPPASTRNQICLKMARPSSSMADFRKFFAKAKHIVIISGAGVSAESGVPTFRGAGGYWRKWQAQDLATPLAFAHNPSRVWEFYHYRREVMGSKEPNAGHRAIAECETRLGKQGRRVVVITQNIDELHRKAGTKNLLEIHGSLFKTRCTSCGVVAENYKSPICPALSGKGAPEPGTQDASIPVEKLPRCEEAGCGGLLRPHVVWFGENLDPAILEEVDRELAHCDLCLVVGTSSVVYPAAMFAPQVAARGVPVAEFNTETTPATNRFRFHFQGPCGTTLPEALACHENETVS
DENV2 CPE: inhibitors of DENV2 cytopathic effect, primary screen, cell-based, plate reader, single concentration; DENV2-infected cells, cytopathic effect rescue; CPE inhibition, % at 9.99 µM; actives 1.7% (n = 350,000); in the data active = CPE inhibition above about 20%, passing the limit was not always enough; inconclusive = no clear call, values can overlap the other calls; tested in BHK-21 cells
Numbers stand for hits; 0 = inactive; ? = inconclusive; - = not tested or not shown; ! = a repeat was not active. A selection: hits, their analogues and other compounds. The true share with any hit is near 2.9%.

SMILES	CAL PDZ FP-1	ERAP1 HTS inh	S100A4 MyoIIA	CAL PDZ FP-2	SIRT5 block	DENV2 CPE
COc1ccc(CCNC(=O)[C@H](C)NC(=O)N2CCn3c2nc2ccccc23)cc1OC	0	0	0	0	30	0
OC[C@@H]1[C@@H](c2ccc(-c3ccccc3)cc2)[C@H]2CN(CCC(F)(F)F)CCCCN12	-	0	0	-	0	20
C[C@@H]1CCCCO[C@H](CN(C)Cc2ccc(Cl)c(Cl)c2)[C@@H](C)CN([C@@H](C)CO)C(=O)c2cc(NC(=O)Cc3ccccc3)ccc2O1	-	0	0	-	0	0
Cc1ccc(S(=O)(=O)N(C)C[C@@H]2Oc3c(NC(=O)c4cnccn4)cccc3C(=O)N([C@H](C)CO)C[C@@H]2C)cc1	-	0	0	-	0	0
COc1cccc(S(=O)(=O)Nc2ccc3c(c2)[C@H]2C[C@@H](CC(=O)O)O[C@H](CO)[C@H]2O3)c1	-	0	0	-	0	0
COc1ccc(NC(=O)Nc2ccc3c(c2)CC(=O)N([C@H](C)CO)C[C@@H](C)[C@@H](CN(C)S(=O)(=O)c2ccc(OC)cc2)O3)cc1	-	0	0	-	0	40
C[C@@H]1CCCCO[C@H](CN(C)Cc2ccc3c(c2)OCO3)[C@H](C)CN([C@H](C)CO)C(=O)c2cc(NC(=O)C3CCCCC3)ccc2O1	-	0	0	-	0	0
CO[C@H]1CN(C)C(=O)c2cc(NC(=O)c3ccc(Oc4ccccc4)cc3)ccc2OC[C@@H](C)NC[C@H]1C	-	0	0	-	0	26
C[C@H](CO)N1C[C@H](C)[C@@H](CN(C)C(=O)NC2CCCCC2)Oc2ccc(NS(=O)(=O)c3cccs3)cc2C1=O	0	0	0	0	16!	0
Cc1noc(C)c1S(=O)(=O)N(C)C[C@H]1Oc2ccc(N(C)C)cc2CC(=O)N([C@H](C)CO)C[C@H]1C	-	-	129	-	0	0
C[C@@H]1CN([C@H](C)CO)C(=O)c2cc(NS(C)(=O)=O)ccc2O[C@H]1CN(C)C(=O)NC1CCCCC1	-	0	0	-	0	0
COc1ccc(NC(=O)Nc2ccc3c(c2)C(=O)N([C@H](C)CO)C[C@@H](C)[C@@H](CN(C)C(=O)Nc2ccc(OC)cc2)OCCCC[C@@H](C)O3)cc1	-	0	0	-	-	48
Cc1noc(C)c1S(=O)(=O)Nc1ccc2c(c1)C(=O)N([C@H](C)CO)C[C@H](C)[C@@H](CN(C)C(=O)NC(C)C)OCCCC[C@H](C)O2	-	0	0	-	0	24.3
CN(Cc1ccccc1)N=Nc1nc[nH]c1C(N)=O	-	0	0	-	0	77
CC[n+]1ccccc1/C=C1\Sc2ccc(C)cc2N1C	0	74	0	0	0	0
C[C@@H]1CN([C@H](C)CO)C(=O)c2cccc(NC(=O)C3CCCCC3)c2O[C@@H]1CN(C)Cc1ccc(Oc2ccccc2)cc1	-	0	143	-	0	0
COc1ccc(NC(=O)Nc2ccc3c(c2)C(=O)N([C@H](C)CO)C[C@H](C)[C@H](CN(C)C(=O)Nc2ccc(OC)cc2)OCCCC[C@H](C)O3)cc1	-	0	0	-	0	0
C[C@@H]1CN([C@@H](C)CO)C(=O)Cc2cc(NC(=O)CCCN(C)C)ccc2O[C@H]1CN(C)S(=O)(=O)c1ccc(Cl)cc1	-	0	0	-	0	0
C[C@@H]1CN([C@@H](C)CO)C(=O)c2cccc(NC(=O)CCCCCC(=O)Nc3ccccc3N)c2O[C@H]1CN(C)Cc1ccc(-c2ccccc2)cc1	-	0	0	-	18.3	0
COc1cc(C(=O)OCCCN(C)C)cc(OC)c1OC	0	0	0	-	-	0
C[C@@H]1CN([C@@H](C)CO)C(=O)c2cc(NC(=O)CCCN(C)C)ccc2O[C@@H](C)CCCCO[C@@H]1CN(C)Cc1ccc2c(c1)OCO2	-	0	0	-	0	0
C[C@@H]1CN([C@H](C)CO)C(=O)c2cccc(NC(=O)CCCCCC(=O)Nc3ccccc3N)c2O[C@@H]1CN(C)Cc1ccc(Oc2ccccc2)cc1	-	0	0	-	0	0
CC(C)C(NC(=O)OCc1ccccc1)C(=O)NC(Cc1ccc(O)cc1)C(=O)O (centres undefined)	0	0	0	0	0	0
COCC(=O)Nc1ccc2c(c1)OC[C@H](C)N(CC1CC1)C[C@H](C)[C@H](OC)CN(C)C2=O	-	-	0	-	0	?
Cc1ccc(C(=O)OCc2nc3ccsc3c(=O)[nH]2)o1	0	0	0	0	0	0
SMILES	CAL PDZ FP-1	ERAP1 HTS inh	S100A4 MyoIIA	CAL PDZ FP-2	SIRT5 block	DENV2 CPE
COCCCN1C(=O)C(CC(=O)NC(c2ccccc2)c2ccccc2)CC(C(=O)N(C)C)=C1C (centres undefined)	-	0	0	-	0	?
C[C@@H]1CN([C@@H](C)CO)C(=O)c2cc(NC(=O)C3CCCCC3)ccc2O[C@@H]1CN(C)CC1CCCCC1	-	0	0	-	0	0
C[C@@H]1CN([C@H](C)CO)C(=O)c2cc(NS(=O)(=O)c3cccs3)ccc2O[C@H]1CN(C)C(=O)NC1CCCCC1	-	0	0	-	0	0
O=C(Nc1ccc2c(c1)OCO2)N[C@H]1CC[C@H](CCNC(=O)C2CC2)O[C@@H]1CO	-	0	0	-	31	0
C[C@H](CO)N1C[C@H](C)[C@H](CN(C)CC2CCCCC2)Oc2ccc(NS(=O)(=O)c3cn(C)cn3)cc2C1=O	-	0	0	-	0	0
Nc1nc(SCC(=O)N2CCN(c3ccc(F)cc3)CC2)n[nH]1	0	0	0	-	0	40
N#C[C@H]1[C@@H](c2ccccc2C2=CCCC2)[C@@H](CO)N1C(=O)C1CCC1	-	0	0	-	0	37
Cn1cnc(S(=O)(=O)N2CC[C@H]3[C@H](CO)Nc4ccc(-c5ccccc5)cc4[C@H]32)c1	-	0	0	-	0	0
O=C(NCC[C@H]1CC[C@@H](NC(=O)c2ccccc2F)[C@@H](CO)O1)c1cnccn1	-	0	0	-	0	0
CC(=O)N1[C@H](C)C=C[C@]1(Cc1ccccc1)C(=O)NCc1cc(F)cc(C(F)(F)F)c1	0	0	0	0	23	0
O=C(Cc1ccccc1)Nc1ccc(C(=O)NCc2ccccc2)cc1	0	0	0	0	0	0
O=C(O)c1ccc(-c2ccc(/C=c3/sc4nc5ccccc5n4c3=O)o2)cc1Cl	0	0	0	0	24	0
COc1ccccc1N1CCN(CC(=O)Nc2c(C)n(C)n(-c3ccccc3)c2=O)CC1	0	0	0	0	29.0	0
COc1ccccc1NC(=O)N(C)C[C@H]1Oc2ncc(Br)cc2C(=O)N([C@H](C)CO)C[C@@H]1C	-	0	0	-	0	?
CC(C)NC(=O)N(C)C[C@@H]1Oc2c(NC(=O)Nc3cccc4ccccc34)cccc2C(=O)N([C@H](C)CO)C[C@@H]1C	-	0	0	-	0	0
